Experimental data reported in PMC7115534 (Peptides, 2009).
In brackets after ≈: the same amount, converted by molar mass. Like-named read-outs stand apart in the source and are kept apart here. Where a SMILES comes first, the peptide text is derived from it. The star is where a group is joined. Cbz = O=C(OCc1ccccc1)*; CH2F = FC*

Tests used:
[1] = tested on: Vero cells; conditions: microscopic alteration of cell morphology
[2] = tested on: Sindbis virus; experiment: Antiviral activity in Vero cells, Sindbis virus; assay type: cell-based; conditions: read-out: EC50 Sindbis virus
[3] = tested on: Reovirus-1; experiment: Antiviral activity in Vero cells, reovirus-1; assay type: cell-based; conditions: read-out: EC50 Reovirus-1
[4] = tested on: Punta Toro virus; experiment: Antiviral activity in Vero cells, Punta Toro virus; assay type: cell-based; conditions: read-out: EC50 Punta Toro virus
[5] = tested on: Para-influenza-3 virus; experiment: Antiviral activity in Vero cells, para-influenza-3; assay type: cell-based; conditions: read-out: EC50 Para-influenza-3 virus
[6] = in vitro; conditions: dog
[7] = tested on: Influenza B; experiment: Anti-influenza B activity in MDCK cells; assay type: cell-based; conditions: Influenza B virus
[8] = tested on: MDCK cells; conditions: microscopic alteration of cell morphology
[9] = tested on: Clematis montana lectin (CML); experiment: Hemagglutination inhibition assay; assay type: biochemical
Outline: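 Sugars were serially diluted 2-fold and mixed with an equal volume of lectin at 8 hemagglutination units. After 30 min at room temperature, 2% rabbit erythrocyte suspension was added in U-bottom wells. Plates were read after 1 h. The endpoint was the minimum sugar concentration in the final mixture giving complete inhibition; lectin dilutions were made in 0.15 M NaCl.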

[10] = tested on: L929 cells; experiment: Effect of carbohydrates and caspase inhibitors on CML-induced L929 cell death; assay type: cell-based, murine; conditions: 24 h; for effect of carbohydrate pre-incubation on CML-induced L929 cell death: 1 pM CML pre-incubated with sugar at 37 °C for 30 min, MTT; for effect of caspase inhibitor on CML-induced L929 apoptosis: 20 μM, 1 h prior to CML
Outline: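 Murine L929 fibroblasts in DMEM with 10% FBS and nonessential amino acids at 37 °C, 5% CO2, were seeded at 1 × 10^5 cells/well for 24 h. Caspase inhibitors (pan-caspase z-VAD-fmk, caspase-3 z-DEVD-fmk, caspase-8 z-IETD-fmk; 20 μmol/l) were added 1 h before lectin, then cells were incubated 24 h. MTT was read at 490 nm as % growth inhibition versus control and blank; n = 5.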

[11] = tested on: HIV-1 (IIIB); conditions: CEM cells; cited from earlier work
[12] = tested on: HIV-2 (strain ROD); conditions: CEM cells; cited from earlier work
[13] = read-out: Antiviral EC50 Influenza B MTS
[14] = read-out: Antiviral EC50 Influenza B Visual CPE Score

Nc1ncnc2c1ncn2C[C@H](O)CO [(S)-DHPA]
Minimum cytotoxic concentration [1]: >250 µM | EC50 [2]: > 250 µM | EC50 [3]: > 250 µM | EC50 [4]: > 250 µM | EC50 [5]: > 250 µM

NC12CC3CC(CC(C3)C1)C2 [Amantadine]
CC50 [6]: > 1000 µM | EC50 [7, 13]: > 1000 µM | EC50 [7, 14]: > 1000 µM | Cytotoxicity Minimum cytotoxic concentration [8]: >1000 µM

OC[C@H]1O[C@H](O[C@@H]2C(O)O[C@H](CO)[C@@H](O)[C@@H]2O)[C@@H](O)[C@@H](O)[C@@H]1O (stereo partly drawn) [Man-a(1,2)-Man]
inhibition of CML agglutination of rabbit erythrocytes (in words) [9]: slightly inhibitory

OC[C@H]1O[C@H](O[C@H]2[C@H](O)[C@@H](CO)OC(O)[C@H]2O)[C@@H](O)[C@@H](O)[C@@H]1O (stereo partly drawn) [Man-a(1,3)-Man]
inhibition of CML agglutination of rabbit erythrocytes (in words) [9]: slightly inhibitory

OC[C@H]1O[C@H](OC[C@H]2OC(O)[C@@H](O)[C@@H](O[C@H]3O[C@H](CO)[C@@H](O)[C@H](O)[C@@H]3O)[C@@H]2O)[C@@H](O)[C@@H](O)[C@@H]1O (stereo partly drawn) [Man-a(1,3:1,6)-mannotriose]
Minimum inhibitory concentration (MIC) ([9]; complete inhibition of 8 hemagglutination units of CML, rabbit erythrocytes): 2500 µM (≈ 1260 µg/mL) | effect of carbohydrate pre-incubation on CML-induced L929 cell death [10]: the cell inhibitory ratio was abruptly decreased

OC[C@H]1O[C@H](OC[C@H]2OC(O)[C@@H](O)[C@@H](O)[C@@H]2O)[C@@H](O)[C@@H](O)[C@@H]1O (stereo partly drawn) [Man-a(1,6)-Man]
inhibition of CML agglutination of rabbit erythrocytes (in words) [9]: slightly inhibitory | effect of carbohydrate pre-incubation on CML-induced L929 cell death [10]: slightly more effective inhibitor than Man-a(1,3:1,6)-mannotriose

CCC(CC)O[C@@H]1C=C(C(=O)O)C[C@H](N)[C@H]1NC(C)=O [Oseltamivir Carboxylate]
CC50 [6]: > 100 µM | EC50 [7, 13]: 15 µM | EC50 [7, 14]: 8 µM | Cytotoxicity Minimum cytotoxic concentration [8]: >100 µM

NC(=O)c1ncn([C@@H]2O[C@H](CO)[C@@H](O)[C@H]2O)n1 [Ribavirin]
Minimum cytotoxic concentration [1]: >250 µM | EC50 [2]: > 250 µM | EC50 [3]: 250 µM | EC50 [7, 13]: 4.3 µM | EC50 [7, 14]: 9 µM | Cytotoxicity Minimum cytotoxic concentration [8]: >100 µM

CC(N)C12CC3CC(CC(C3)C1)C2 (stereo not drawn) [Rimantadine]
CC50 [6]: 525 µM | EC50 [7, 13]: > 200 µM | EC50 [7, 14]: > 200 µM | Cytotoxicity Minimum cytotoxic concentration [8]: 1000 µM

COC(=O)CC[C@H](NC(=O)[C@H](CC(=O)OC)NC(=O)OCc1ccccc1)C(=O)N[C@H](C(=O)N[C@@H](CC(=O)OC)C(=O)CF)C(C)C [z-DEVD-fmk]
effect of caspase inhibitor on CML-induced L929 apoptosis [10]: partially blocked apoptosis

CC[C@H](C)[C@H](NC(=O)OCc1ccccc1)C(=O)N[C@@H](CCC(=O)OC)C(=O)N[C@H](C(=O)N[C@@H](CC(=O)OC)C(=O)CF)[C@@H](C)O [z-IETD-fmk] (Cbz-IE(OMe)TD(OMe)-CH2F)
effect of caspase inhibitor on CML-induced L929 apoptosis [10]: partially blocked apoptosis

COC(=O)C[C@H](NC(=O)[C@H](C)NC(=O)[C@@H](NC(=O)OCc1ccccc1)C(C)C)C(=O)CF [z-VAD-fmk] (Cbz-Val-Ala-Asp(OMe)-CH2F)
effect of caspase inhibitor on CML-induced L929 apoptosis [10]: partially blocked apoptosis

Galanthus nivalis agglutinin [GNA]
EC50 HIV-1 [11]: 0.92 µg/mL | EC50 HIV-2 [12]: 0.78 µg/mL

Lycoris radiate agglutinin [LRA]
EC50 HIV-1 [11]: 0.79 µg/mL | EC50 HIV-2 [12]: 0.59 µg/mL

Scilla campanulata agglutinin [SCA]
EC50 HIV-1 [11]: 4.6 µg/mL | EC50 HIV-2 [12]: 8 µg/mL

thyroglobulin: a glycoprotein
inhibition of CML agglutination of rabbit erythrocytes (in words) [9]: inhibited the agglutination
